{"source": "ChEMBL document CHEMBL1138064", "about": "“Discovery of N-[(3R)-1-azabicyclo[2.2.2]oct-3-yl]furo[2,3-c]pyridine-5-carboxamide, an agonist of the alpha7 nicotinic acetylcholine receptor, for the potential treatment of cognitive deficits in schizophrenia: synthesis and structure--activity relationship” (J Med Chem, 2006)", "key": {"[1]": {"target": "Substance-P receptor (Homo sapiens) (UniProt P25103)", "sequence (P25103 whole entry)": "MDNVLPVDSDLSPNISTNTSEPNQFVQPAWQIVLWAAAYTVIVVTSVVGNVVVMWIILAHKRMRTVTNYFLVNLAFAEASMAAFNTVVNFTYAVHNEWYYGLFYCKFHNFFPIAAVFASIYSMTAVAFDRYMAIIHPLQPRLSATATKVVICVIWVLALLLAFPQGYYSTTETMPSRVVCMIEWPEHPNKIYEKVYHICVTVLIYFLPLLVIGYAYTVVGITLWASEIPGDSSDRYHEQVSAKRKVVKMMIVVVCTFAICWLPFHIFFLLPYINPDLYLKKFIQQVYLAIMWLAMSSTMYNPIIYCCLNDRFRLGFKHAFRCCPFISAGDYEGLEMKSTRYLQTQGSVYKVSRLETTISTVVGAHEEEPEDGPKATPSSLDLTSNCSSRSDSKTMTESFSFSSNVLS", "experiment": "Inhibition of NK1 receptor at 1 uM"}, "[2]": {"target": "Acetylcholine receptor; alpha1/beta1/delta/gamma (Homo sapiens, UniProt P02708+P07510+P11230+Q07001)", "experiment": "Inhibition of alpha-1-beta-1-gamma-delta nAChR expressed in TE671cells by FLIPR assay", "format": "functional, cell-based, TE-671", "in_short": "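Functional FLIPR read-out in TE671 cells expressing native muscle-type α1β1γδ nAChR, cell-based; tested for agonist and antagonist activity; IC50 in µM.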"}, "[3]": {"target": "Muscarinic acetylcholine receptor M1 (Homo sapiens) (UniProt P11229)", "sequence (P11229 whole entry)": "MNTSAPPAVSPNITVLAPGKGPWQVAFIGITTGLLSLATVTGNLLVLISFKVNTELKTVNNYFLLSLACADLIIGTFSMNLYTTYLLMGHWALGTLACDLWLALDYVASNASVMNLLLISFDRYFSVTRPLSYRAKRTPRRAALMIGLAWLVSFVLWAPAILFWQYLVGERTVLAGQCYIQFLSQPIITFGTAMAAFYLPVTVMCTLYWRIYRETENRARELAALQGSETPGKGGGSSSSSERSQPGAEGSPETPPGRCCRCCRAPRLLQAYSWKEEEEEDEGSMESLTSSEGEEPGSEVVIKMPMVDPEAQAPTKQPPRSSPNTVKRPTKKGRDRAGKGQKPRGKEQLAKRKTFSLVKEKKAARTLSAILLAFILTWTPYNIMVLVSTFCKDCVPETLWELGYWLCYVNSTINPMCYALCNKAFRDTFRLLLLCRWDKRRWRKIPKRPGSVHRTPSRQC", "experiment": "Inhibition of M1 receptor at 1 uM"}, "[4]": {"organism": "Homo sapiens", "experiment": "Inhibition of stimulated adenylate cyclase at 1 uM"}, "[5]": {"experiment": "Clearance in rat at 5 mg/kg", "format": "ADME, organism-based", "design": "dose 5 mg/kg", "conditions": "in vivo"}, "[6]": {"system": "Rattus norvegicus", "experiment": "Drug level in Sprague-Dawley rat brain at 10 mg/kg, iv", "format": "ADME, organism-based", "design": "dose 10 mg/kg, route intravenous", "conditions": "in vivo, read-out: Drug uptake", "in_short": "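Anesthetized rats received d-amphetamine (1 mg/kg, iv) and then the agonist iv in the auditory gating model. Brain concentrations were measured after the iv agonist dose.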"}, "[7]": {"target": "Platelet-derived growth factor receptor (Homo sapiens) (UniProt P09619+P16234)", "experiment": "Inhibition of PDGF receptor at 1 uM", "format": "protein-complex assay"}, "[8]": {"organism": "Homo sapiens", "experiment": "Inhibition of site 2 of sodium channel at 1 uM"}, "[9]": {"target": "Calcitonin gene-related peptide type 1 receptor (Homo sapiens) (UniProt Q16602)", "sequence (Q16602 whole entry)": "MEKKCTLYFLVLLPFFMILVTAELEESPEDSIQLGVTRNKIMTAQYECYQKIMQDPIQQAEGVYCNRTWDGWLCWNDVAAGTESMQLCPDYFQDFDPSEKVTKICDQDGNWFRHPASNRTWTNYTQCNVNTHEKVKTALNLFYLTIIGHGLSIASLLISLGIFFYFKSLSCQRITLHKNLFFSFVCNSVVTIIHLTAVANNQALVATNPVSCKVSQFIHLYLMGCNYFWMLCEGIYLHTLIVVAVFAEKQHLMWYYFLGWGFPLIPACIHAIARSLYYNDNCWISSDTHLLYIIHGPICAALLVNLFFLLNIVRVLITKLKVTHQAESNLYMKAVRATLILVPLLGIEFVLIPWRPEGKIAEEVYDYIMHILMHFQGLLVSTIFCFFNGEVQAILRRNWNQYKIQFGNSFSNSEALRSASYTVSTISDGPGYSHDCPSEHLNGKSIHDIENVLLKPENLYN", "experiment": "Inhibition of CGRP receptor at 1 uM"}, "[10]": {"target": "Neuromedin-K receptor (Homo sapiens) (UniProt P29371)", "sequence (P29371 whole entry)": "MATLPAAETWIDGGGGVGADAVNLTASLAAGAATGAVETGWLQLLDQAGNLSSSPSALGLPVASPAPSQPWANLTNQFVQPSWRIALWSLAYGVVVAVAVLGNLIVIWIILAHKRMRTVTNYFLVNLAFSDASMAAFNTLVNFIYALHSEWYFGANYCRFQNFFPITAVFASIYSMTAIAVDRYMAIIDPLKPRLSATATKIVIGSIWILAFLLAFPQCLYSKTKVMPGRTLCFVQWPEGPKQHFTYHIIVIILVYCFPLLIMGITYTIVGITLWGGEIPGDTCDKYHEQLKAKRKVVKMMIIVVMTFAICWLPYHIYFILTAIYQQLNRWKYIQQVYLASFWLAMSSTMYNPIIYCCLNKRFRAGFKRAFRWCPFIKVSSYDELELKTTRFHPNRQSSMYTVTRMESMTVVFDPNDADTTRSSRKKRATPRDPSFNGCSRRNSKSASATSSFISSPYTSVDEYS", "experiment": "Inhibition of NK3 receptor at 1 uM"}, "[11]": {"target": "Neuronal acetylcholine receptor subunit alpha-7 (Rattus norvegicus) (UniProt Q05941)", "sequence (Q05941 whole entry)": "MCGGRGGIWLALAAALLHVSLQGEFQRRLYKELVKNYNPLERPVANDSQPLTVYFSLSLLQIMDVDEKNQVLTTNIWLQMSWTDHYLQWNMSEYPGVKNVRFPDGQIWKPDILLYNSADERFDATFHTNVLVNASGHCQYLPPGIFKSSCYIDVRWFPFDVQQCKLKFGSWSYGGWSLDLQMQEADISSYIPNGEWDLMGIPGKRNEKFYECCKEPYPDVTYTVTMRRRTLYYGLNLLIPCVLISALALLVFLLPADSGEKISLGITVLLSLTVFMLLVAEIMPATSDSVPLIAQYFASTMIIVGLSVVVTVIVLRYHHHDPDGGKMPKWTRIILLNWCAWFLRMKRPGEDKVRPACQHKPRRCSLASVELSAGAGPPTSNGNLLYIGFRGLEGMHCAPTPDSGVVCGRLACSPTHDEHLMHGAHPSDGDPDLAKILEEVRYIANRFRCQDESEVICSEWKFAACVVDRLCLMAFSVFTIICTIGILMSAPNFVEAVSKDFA", "experiment": "Activity at alpha-7 nAChR in Sprague-Dawley rat hippocampal neurons assessed as induction of MLA-inhibited desensitizing inward current at 30 uM relative to (-)-nicotine", "format": "functional, tissue-based", "design": "scale not given: the % may be the effect or the level left", "conditions": "Hippocampus", "in_short": "(§1)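 Rat hippocampal neurons were recorded by whole-cell patch clamp with rapid agonist application. Desensitizing inward currents were measured, and α7 mediation was tested with MLA (10 nM), n = 3.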"}, "[12]": {"target": "Beta-1 adrenergic receptor (Homo sapiens) (UniProt P08588)", "sequence (P08588 whole entry, looked up)": "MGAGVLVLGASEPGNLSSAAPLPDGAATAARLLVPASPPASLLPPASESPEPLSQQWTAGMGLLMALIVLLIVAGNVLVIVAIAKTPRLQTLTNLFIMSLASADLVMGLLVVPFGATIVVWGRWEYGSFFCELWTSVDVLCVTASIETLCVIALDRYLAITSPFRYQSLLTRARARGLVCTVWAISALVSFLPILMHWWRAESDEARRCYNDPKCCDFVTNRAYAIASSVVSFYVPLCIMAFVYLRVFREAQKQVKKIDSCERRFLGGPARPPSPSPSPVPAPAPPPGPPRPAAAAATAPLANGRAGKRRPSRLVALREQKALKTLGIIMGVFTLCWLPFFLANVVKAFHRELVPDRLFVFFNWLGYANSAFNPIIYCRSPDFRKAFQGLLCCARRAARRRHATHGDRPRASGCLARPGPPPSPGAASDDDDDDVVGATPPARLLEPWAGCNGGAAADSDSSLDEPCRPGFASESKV", "experiment": "Inhibition of adrenergic beta-1 receptor at 1 uM"}, "[13]": {"target": "Phosphodiesterase 1 (Homo sapiens) (UniProt P54750+Q01064+Q14123)", "experiment": "Inhibition of PDE1 at 1 uM", "format": "protein assay"}, "[14]": {"organism": "Homo sapiens", "experiment": "Inhibition of elastase at 1 uM"}, "[15]": {"target": "Endothelin receptor type B (Homo sapiens) (UniProt P24530)", "experiment": "Inhibition of human ETB receptor at 1 uM"}, "[16]": {"target": "Neuronal acetylcholine receptor subunit alpha-7 (Rattus norvegicus) (UniProt Q05941)", "experiment": "Activity at alpha7 nAChR in Sprague-Dawley rat hippocampal neurons assessed as induction of MLA-inhibited desensitizing inward current at 0.3 uM relative to (-)-nicotine", "format": "functional, tissue-based", "design": "scale not given: the % may be the effect or the level left", "conditions": "Hippocampus", "in_short": "as §1"}, "[17]": {"target": "Muscarinic acetylcholine receptor M2 (Homo sapiens) (UniProt P08172)", "experiment": "Inhibition of M2 receptor at 1 uM"}, "[18]": {"target": "Endothelin-1 receptor (Homo sapiens) (UniProt P25101)", "experiment": "Inhibition of human ETA receptor at 1 uM"}, "[19]": {"target": "Endothelin-converting enzyme 1 (Homo sapiens) (UniProt P42892)", "experiment": "Inhibition of ECE at 1 uM"}, "[20]": {"target": "Acetylcholinesterase (Homo sapiens) (UniProt P22303)", "sequence (P22303 whole entry)": "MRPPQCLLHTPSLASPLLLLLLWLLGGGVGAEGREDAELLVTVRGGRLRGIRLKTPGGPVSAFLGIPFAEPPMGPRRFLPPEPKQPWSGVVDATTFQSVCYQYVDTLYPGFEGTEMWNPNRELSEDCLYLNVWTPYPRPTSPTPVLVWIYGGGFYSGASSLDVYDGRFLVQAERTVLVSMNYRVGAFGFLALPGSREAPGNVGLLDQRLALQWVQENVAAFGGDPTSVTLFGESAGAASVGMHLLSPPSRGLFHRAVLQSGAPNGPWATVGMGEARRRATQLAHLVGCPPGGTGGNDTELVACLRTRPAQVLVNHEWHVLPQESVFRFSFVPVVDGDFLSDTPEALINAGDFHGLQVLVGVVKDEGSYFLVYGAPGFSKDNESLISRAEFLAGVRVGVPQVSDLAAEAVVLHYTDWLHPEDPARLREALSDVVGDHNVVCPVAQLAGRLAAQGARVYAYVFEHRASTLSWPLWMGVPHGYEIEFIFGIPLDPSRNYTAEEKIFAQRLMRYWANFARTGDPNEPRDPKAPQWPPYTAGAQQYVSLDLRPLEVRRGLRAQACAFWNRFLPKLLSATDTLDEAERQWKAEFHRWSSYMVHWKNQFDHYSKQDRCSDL", "experiment": "Inhibition of acetylcholinesterase at 1 uM"}, "[21]": {"target": "5-hydroxytryptamine receptor 7 (Homo sapiens) (UniProt P34969)", "experiment": "Inhibition of 5HT7 receptor at 1 uM"}, "[22]": {"experiment": "Clearance in rat constant infusion model", "format": "ADME, organism-based", "conditions": "in vivo, iv", "in_short": "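Clearance determined in a rat constant infusion model.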"}, "[23]": {"target": "Atrial natriuretic peptide receptor (Homo sapiens) (UniProt P20594+P16066+P17342)", "experiment": "Inhibition of ANP receptor at 1 uM", "format": "protein assay"}, "[24]": {"target": "hERG (Homo sapiens, UniProt Q12809)", "sequence (Q12809 whole entry)": "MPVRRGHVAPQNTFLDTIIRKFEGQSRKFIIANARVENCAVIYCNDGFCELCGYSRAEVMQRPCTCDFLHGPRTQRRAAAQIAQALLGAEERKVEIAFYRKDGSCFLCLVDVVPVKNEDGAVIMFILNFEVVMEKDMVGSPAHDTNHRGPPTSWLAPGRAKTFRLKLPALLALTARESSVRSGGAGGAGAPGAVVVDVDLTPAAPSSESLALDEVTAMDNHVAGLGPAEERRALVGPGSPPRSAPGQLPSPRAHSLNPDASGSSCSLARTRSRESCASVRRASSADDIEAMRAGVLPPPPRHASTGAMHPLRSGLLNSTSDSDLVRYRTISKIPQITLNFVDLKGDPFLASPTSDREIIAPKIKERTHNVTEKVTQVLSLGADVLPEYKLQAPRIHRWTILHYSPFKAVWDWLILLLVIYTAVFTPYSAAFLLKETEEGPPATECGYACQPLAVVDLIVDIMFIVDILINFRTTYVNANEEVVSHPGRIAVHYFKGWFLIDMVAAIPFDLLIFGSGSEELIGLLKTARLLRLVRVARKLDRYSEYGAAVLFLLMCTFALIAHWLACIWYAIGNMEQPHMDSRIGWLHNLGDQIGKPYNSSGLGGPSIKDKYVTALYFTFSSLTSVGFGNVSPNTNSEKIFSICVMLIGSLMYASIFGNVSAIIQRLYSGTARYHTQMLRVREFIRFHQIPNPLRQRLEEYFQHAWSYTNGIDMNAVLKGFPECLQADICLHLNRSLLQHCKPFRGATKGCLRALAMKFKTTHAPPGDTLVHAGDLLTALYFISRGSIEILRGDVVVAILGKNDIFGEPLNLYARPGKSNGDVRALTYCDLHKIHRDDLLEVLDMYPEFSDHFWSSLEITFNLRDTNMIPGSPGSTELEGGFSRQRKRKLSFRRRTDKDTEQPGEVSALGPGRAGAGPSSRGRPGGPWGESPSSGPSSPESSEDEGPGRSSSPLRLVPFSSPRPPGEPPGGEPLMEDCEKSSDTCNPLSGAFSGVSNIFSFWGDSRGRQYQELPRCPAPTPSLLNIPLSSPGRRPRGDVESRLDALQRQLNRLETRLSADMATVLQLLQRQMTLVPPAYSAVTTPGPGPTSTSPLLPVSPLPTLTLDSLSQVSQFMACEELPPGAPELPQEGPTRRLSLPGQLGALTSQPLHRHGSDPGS", "experiment": "Inhibition of hERG expressed in HEK293 cells at 20 uM by patch clamp assay", "format": "toxicity, cell-based", "conditions": "HEK293 cells that express hERG", "in_short": "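hERG current (IKr) in HEK cells recorded by patch clamp; compound applied at 2 and 20 µM; % block of current reported at each concentration.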"}, "[25]": {"target": "MAO-A (Homo sapiens, UniProt P21397)", "experiment": "Inhibition of MAO-A at 1 uM"}, "[26]": {"organism": "Homo sapiens", "experiment": "Inhibition of potassium channel V type at 1 uM"}, "[27]": {"experiment": "Volume of distribution in rat at 5 mg/kg", "format": "ADME, organism-based", "design": "dose 5 mg/kg", "conditions": "in vivo, read-out: Vdss"}, "[28]": {"target": "D(3) dopamine receptor (Homo sapiens) (UniProt P35462)", "experiment": "Inhibition of D3 receptor at 1 uM"}, "[29]": {"organism": "Homo sapiens", "experiment": "Inhibition of Small conductance calcium-activated potassium channel at 1 uM"}, "[30]": {"system": "Rattus norvegicus", "experiment": "Reversal of amphetamine-induced gating deficit in Sprague-Dawley at 1 mg/kg, iv", "format": "functional, organism-based", "design": "dose 1 mg/kg", "in_short": "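Anesthetised rats; d-amphetamine 1 mg/kg iv given to disrupt auditory gating recorded in the hippocampal CA3 region (conditioning vs test responses, analogous to human P50). Agonist given iv afterwards; read-out is % gating versus amphetamine-alone. The 10 mg/kg dose was run as a separate experiment. Brain drug levels were measured after the iv doses.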"}, "[31]": {"target": "Mu-type opioid receptor (Homo sapiens) (UniProt P35372)", "sequence (P35372 whole entry)": "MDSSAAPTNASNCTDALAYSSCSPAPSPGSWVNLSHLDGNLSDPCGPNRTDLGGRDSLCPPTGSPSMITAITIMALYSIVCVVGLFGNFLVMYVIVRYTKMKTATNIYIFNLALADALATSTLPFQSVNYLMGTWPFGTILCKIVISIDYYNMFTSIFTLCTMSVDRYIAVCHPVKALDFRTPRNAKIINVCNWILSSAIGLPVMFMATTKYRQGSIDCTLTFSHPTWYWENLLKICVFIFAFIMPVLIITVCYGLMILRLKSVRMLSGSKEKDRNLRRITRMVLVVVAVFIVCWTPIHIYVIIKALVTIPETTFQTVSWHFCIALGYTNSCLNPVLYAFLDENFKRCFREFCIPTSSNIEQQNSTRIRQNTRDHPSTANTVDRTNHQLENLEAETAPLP", "experiment": "Inhibition of human mu opioid receptor at 1 uM"}, "[32]": {"experiment": "Half life in Sprague-Dawley rat liver microsome", "format": "ADME", "conditions": "liver microsomes"}}, "note": "Calls of active or inactive are those of the source. No cut-off for these calls is given here."}
{"compound": "O=C(N[C@H]1CN2CCC1CC2)c1cc2ccoc2cn1", "note": "[PHA-543613]", "values": [{"measurement": "inhibition", "setting": "[1]", "result": 26, "unit": "%"}, {"measurement": "IC50", "setting": "[2]", "result": "> 100", "unit": "µM"}, {"measurement": "inhibition", "setting": "[3]", "result": 16, "unit": "%"}, {"measurement": "inhibition", "setting": "[4]", "result": "< 10", "unit": "%"}, {"measurement": "clearance", "setting": "[5]", "result": 33.3, "unit": "mL/min/kg"}, {"measurement": "concentration", "setting": "[6]", "result": 14.9, "unit": "µM"}, {"measurement": "inhibition", "setting": "[7]", "result": "< 10", "unit": "%"}, {"measurement": "inhibition", "setting": "[8]", "result": 13, "unit": "%"}, {"measurement": "inhibition", "setting": "[9]", "result": "< 10", "unit": "%"}, {"measurement": "inhibition", "setting": "[10]", "result": "< 10", "unit": "%"}, {"measurement": "Activity", "setting": "[11]", "result": 220, "unit": "%"}, {"measurement": "inhibition", "setting": "[12]", "result": "< 10", "unit": "%"}, {"measurement": "inhibition", "setting": "[13]", "result": "< 10", "unit": "%"}, {"measurement": "inhibition", "setting": "[14]", "result": 22, "unit": "%"}, {"measurement": "inhibition", "setting": "[15]", "result": "< 10", "unit": "%"}, {"measurement": "Activity", "setting": "[16]", "result": 34, "unit": "%"}, {"measurement": "inhibition", "setting": "[17]", "result": 23, "unit": "%"}, {"measurement": "inhibition", "setting": "[18]", "result": "< 10", "unit": "%"}, {"measurement": "inhibition", "setting": "[19]", "result": "< 10", "unit": "%"}, {"measurement": "inhibition", "setting": "[20]", "result": "< 10", "unit": "%"}, {"measurement": "inhibition", "setting": "[21]", "result": "< 10", "unit": "%"}, {"measurement": "clearance", "setting": "[22]", "result": 50, "unit": "mL/min/kg"}, {"measurement": "inhibition", "setting": "[23]", "result": "< 10", "unit": "%"}, {"measurement": "inhibition at 20 µM", "setting": "[24]", "result": 29, "unit": "%"}, {"measurement": "inhibition at 1 µM", "setting": "[25]", "result": "< 10", "unit": "%"}, {"measurement": "inhibition", "setting": "[26]", "result": "< 10", "unit": "%"}, {"measurement": "Vd", "setting": "[27]", "result": 1.8, "unit": "L/kg"}, {"measurement": "inhibition", "setting": "[28]", "result": 10, "unit": "%"}, {"measurement": "inhibition", "setting": "[29]", "result": "< 10", "unit": "%"}, {"measurement": "Activity", "setting": "[30]", "result": "Active"}, {"measurement": "inhibition", "setting": "[31]", "result": "< 10", "unit": "%"}, {"measurement": "half-life", "setting": "[32]", "result": 40, "unit": "min"}]}
